# From ChEMBL document CHEMBL4052618, “Design, synthesis, SAR discussion, in vitro and in vivo evaluation of novel selective EGFR modulator to inhibit L858R/T790M double mutants” (Eur J Med Chem, 2017)
# Key:
# [1] = biological target: Fibroblast growth factor receptor 1 (Homo sapiens) (UniProt P11362); assay: Inhibition of FGFR1 (unknown origin) at 1 uM relative to control
# [2] = biological target: Tyrosine-protein kinase Fes/Fps (Homo sapiens) (UniProt P07332); assay: Inhibition of FES (FPS) (unknown origin) at 1 uM relative to control
# [3] = biological target: Protein-tyrosine kinase 6 (Homo sapiens) (UniProt Q13882); assay: Inhibition of PTK6 (unknown origin) at 1 uM relative to control
# Protein-tyrosine kinase 6 (Homo sapiens), sequence (Q13882 whole entry, looked up): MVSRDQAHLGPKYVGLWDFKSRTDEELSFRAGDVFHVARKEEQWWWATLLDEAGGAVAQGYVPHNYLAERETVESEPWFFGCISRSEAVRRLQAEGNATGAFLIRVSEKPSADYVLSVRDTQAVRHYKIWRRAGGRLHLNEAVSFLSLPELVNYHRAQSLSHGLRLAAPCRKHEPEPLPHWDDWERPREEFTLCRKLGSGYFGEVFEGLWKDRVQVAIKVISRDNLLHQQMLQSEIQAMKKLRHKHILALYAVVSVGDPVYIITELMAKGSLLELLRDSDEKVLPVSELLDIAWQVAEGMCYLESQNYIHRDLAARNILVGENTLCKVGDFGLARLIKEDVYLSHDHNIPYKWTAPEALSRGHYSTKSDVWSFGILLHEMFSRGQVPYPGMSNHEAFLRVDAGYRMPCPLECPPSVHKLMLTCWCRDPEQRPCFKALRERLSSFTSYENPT
# [4] = biological target: cAMP-dependent protein kinase catalytic subunit alpha (Homo sapiens) (UniProt P17612); assay: Inhibition of PRKACA (unknown origin) at 1 uM relative to control
# Mus musculus [5] = assay: Toxicity in nude C.B-17 SCID mouse model xenografted with human NCI-H1975 cells assessed as loss of body weight at 5 to 20 mg/kg, ig for 18 days; format: organism-based; details: in vivo, po, 432 h
# Method in brief: (§1)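 H1975 xenografts were set up by subcutaneous inoculation of 5 × 10^6 cells into C.B-17 SCID mice. At a mean tumor volume of 100-150 mm3, mice were randomized into groups of n = 9. They were dosed intragastrically once daily for 18 days at 5, 10 or 20 mg/kg, given as 0.1 mL/10 g body weight. The control group received PBS, and tumors were caliper-measured twice weekly.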
# [6] = biological target: Serine/threonine-protein kinase Chk2 (Homo sapiens) (UniProt O96017); assay: Inhibition of CHEK2 (CHK2) (unknown origin) at 1 uM relative to control
# Serine/threonine-protein kinase Chk2 (Homo sapiens), sequence (O96017 whole entry): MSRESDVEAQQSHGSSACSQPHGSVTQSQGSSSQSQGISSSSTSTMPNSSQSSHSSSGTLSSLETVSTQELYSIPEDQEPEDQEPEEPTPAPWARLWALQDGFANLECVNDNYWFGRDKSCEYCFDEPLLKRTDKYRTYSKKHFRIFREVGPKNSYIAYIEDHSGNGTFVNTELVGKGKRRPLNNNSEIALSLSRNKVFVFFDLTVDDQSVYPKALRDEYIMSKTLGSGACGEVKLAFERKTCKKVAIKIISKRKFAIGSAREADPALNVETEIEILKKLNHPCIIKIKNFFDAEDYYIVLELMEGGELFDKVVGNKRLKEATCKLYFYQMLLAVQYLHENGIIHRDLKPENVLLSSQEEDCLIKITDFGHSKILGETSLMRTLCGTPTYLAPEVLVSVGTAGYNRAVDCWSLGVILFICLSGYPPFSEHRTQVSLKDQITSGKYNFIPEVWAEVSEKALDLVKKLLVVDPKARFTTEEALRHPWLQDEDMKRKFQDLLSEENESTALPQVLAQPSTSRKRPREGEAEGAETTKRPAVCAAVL
# [7] = Tmax in Sprague-Dawley rat at 10 mg/kg, po administered via gavage by LC-MS/MS analysis; format: ADME, organism-based; details: in vivo
# Method in brief: (§2)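 Male Sprague-Dawley rats (200-240 g) received 1 mg/kg by tail-vein injection in 2% DMSO, 20% PEG400 and 78% buffered saline, or 10 mg/kg by oral gavage in 0.5% methylcellulose. Orbital sinus blood was drawn into heparinized tubes at 2, 5, 15 and 30 min and at 1, 2, 4, 8, 12 and 24 h, then centrifuged. Plasma was measured by LC/MS/MS in SRM mode, with non-compartmental analysis.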
# [8] = biological target: Cyclin-dependent kinase 1/cyclin B1 (Homo sapiens) (UniProt P06493+P14635); assay: Inhibition of CDK1/cyclin B (unknown origin) at 1 uM relative to control; format: protein-complex assay
# Cyclin-dependent kinase 1/cyclin B1 (Homo sapiens), sequence (P06493 whole entry, looked up): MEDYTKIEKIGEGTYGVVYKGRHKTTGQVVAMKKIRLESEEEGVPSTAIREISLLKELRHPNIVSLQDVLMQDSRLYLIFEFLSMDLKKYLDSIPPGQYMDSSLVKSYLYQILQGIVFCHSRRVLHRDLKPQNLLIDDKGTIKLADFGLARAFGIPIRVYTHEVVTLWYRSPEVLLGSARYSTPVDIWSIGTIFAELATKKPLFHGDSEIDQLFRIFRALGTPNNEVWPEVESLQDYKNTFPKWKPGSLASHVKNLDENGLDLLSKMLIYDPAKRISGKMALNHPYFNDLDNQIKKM
# Cyclin-dependent kinase 1/cyclin B1 (Homo sapiens), sequence (P14635 whole entry, looked up): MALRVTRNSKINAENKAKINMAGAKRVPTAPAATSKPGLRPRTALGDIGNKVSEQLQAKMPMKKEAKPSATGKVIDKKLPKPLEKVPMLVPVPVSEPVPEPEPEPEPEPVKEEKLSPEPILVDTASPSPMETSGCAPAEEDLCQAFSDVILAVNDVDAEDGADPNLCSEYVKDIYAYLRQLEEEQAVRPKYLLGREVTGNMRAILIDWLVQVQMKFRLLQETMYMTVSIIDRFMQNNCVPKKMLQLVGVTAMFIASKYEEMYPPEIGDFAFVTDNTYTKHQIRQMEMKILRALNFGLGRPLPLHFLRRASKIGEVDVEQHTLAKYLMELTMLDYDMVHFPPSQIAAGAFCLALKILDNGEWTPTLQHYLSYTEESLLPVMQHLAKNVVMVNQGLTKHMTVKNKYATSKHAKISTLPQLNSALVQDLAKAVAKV
# [9] = biological target: Tyrosine-protein kinase BTK (Homo sapiens) (UniProt Q06187); assay: Inhibition of BTK (unknown origin) at 1 uM relative to control
# [10] = biological target: Proto-oncogene tyrosine-protein kinase ROS (Homo sapiens) (UniProt P08922); assay: Inhibition of ROS1 (unknown origin) at 1 uM relative to control
# [11] = Intrinsic clearance in dog liver microsomes; format: ADME, Canis lupus familiaris, microsome; details: read-out: CLH
# [12] = biological target: Focal adhesion kinase 1 (Homo sapiens) (UniProt Q05397); assay: Inhibition of PTK2 (unknown origin) at 1 uM relative to control
# [13] = biological target: Tyrosine-protein kinase Yes (Homo sapiens) (UniProt P07947); assay: Inhibition of YES1 (unknown origin) at 1 uM relative to control
# Tyrosine-protein kinase Yes (Homo sapiens), sequence (P07947 2-543 limits assumed): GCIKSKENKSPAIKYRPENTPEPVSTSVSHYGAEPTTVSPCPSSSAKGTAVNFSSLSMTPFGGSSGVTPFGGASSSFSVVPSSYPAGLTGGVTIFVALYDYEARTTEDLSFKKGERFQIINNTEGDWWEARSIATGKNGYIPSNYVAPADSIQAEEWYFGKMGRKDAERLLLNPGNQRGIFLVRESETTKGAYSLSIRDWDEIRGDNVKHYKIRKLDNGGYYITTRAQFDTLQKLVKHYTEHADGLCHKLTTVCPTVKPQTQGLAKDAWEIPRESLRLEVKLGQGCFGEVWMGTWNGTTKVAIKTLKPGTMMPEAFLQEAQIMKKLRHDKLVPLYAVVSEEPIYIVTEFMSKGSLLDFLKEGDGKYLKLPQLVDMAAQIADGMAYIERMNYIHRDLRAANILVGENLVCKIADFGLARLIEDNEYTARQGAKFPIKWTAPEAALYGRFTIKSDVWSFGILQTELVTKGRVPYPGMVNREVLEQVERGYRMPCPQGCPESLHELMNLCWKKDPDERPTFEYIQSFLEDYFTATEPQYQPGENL
# [14] = biological target: Epidermal growth factor receptor (Homo sapiens, UniProt P00533, L858R); assay: Inhibition of human recombinant cytoplasmic GST-tagged EGFR L858R mutant expressed in baculovirus using TK-substrate-biotin preincubated for 15 mins followed by substrate addition measured after 60 mins by FRET-based Z'-Lyte assay
# [15] = biological target: Protein kinase C beta type (Homo sapiens) (UniProt P05771); assay: Inhibition of PRKCB1 (unknown origin) at 1 uM relative to control
# NCI-H1975 [16] = assay: In vivo anti tumor activity against human NCI-H1975 cells xenografted in nude C.B-17 SCID mouse model assessed as tumor growth inhibition at 5 mg/kg, ig for 18 days measured twice a week relative to control; format: functional; details: NCI-H1975, po, 432 h, read-out: TGI
# Method in brief: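 H1975 s.c. xenografts (5 × 10^6 cells) were grown in C.B-17 SCID mice and randomized at 100-150 mm3 (n = 9). Mice were dosed intragastrically once daily for 18 days against a PBS control. TGI% = (TWcontrol − TWtreatment)/TWcontrol × 100, where TW is the mean tumor weight on day 18.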
# [17] = Intrinsic clearance in rat liver microsomes; format: ADME, microsome; details: read-out: CLH
# [18] = biological target: Fibroblast growth factor receptor 3 (Homo sapiens) (UniProt P22607); assay: Inhibition of FGFR3 (unknown origin) at 1 uM relative to control
# Fibroblast growth factor receptor 3 (Homo sapiens), sequence (P22607 23-806 limits assumed): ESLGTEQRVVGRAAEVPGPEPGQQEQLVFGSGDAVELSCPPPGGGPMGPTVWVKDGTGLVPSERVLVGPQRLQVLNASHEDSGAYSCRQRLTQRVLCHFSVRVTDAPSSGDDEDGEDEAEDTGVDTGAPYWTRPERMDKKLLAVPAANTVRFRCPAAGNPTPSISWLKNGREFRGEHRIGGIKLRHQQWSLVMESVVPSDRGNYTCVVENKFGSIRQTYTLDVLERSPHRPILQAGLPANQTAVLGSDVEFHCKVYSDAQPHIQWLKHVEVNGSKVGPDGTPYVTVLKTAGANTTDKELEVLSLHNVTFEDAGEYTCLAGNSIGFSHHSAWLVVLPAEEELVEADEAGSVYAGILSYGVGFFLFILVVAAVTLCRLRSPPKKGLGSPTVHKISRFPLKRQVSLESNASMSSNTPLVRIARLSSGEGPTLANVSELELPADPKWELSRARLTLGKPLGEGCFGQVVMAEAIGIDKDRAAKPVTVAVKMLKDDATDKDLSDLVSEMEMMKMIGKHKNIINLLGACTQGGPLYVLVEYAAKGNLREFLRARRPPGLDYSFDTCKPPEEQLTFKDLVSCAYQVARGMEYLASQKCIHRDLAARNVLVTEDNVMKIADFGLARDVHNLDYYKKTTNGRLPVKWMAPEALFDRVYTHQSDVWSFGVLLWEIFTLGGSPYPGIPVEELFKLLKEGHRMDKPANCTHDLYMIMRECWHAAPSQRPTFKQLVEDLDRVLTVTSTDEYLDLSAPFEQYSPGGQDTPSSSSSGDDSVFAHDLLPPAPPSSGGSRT
# [19] = biological target: Ephrin type-B receptor 2 (Homo sapiens) (UniProt P29323); assay: Inhibition of EPHB2 (unknown origin) at 1 uM relative to control
# Mus musculus [20] = assay: Toxicity in nude C.B-17 SCID mouse model xenografted with human NCI-H1975 cells assessed as mortality at 5 to 20 mg/kg, ig for 18 days; format: organism-based; details: in vivo, po, 432 h; method in brief: as §1
# [21] = biological target: Serine/threonine-protein kinase Sgk1 (Homo sapiens) (UniProt O00141); assay: Inhibition of SGK (unknown origin) at 1 uM relative to control
# Serine/threonine-protein kinase Sgk1 (Homo sapiens), sequence (O00141 whole entry): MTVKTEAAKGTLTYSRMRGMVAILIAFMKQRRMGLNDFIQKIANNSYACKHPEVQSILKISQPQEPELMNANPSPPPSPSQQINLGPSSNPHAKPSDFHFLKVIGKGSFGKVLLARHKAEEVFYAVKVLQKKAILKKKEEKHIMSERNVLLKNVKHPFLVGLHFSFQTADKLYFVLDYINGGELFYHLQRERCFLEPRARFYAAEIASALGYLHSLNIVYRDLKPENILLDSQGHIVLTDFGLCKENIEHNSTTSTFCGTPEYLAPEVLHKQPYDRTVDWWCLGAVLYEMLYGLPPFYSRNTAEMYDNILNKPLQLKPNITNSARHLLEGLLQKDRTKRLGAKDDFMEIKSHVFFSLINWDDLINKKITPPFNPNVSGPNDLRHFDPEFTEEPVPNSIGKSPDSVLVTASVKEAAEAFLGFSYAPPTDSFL
# NCI-H1975 [22] = assay: In vivo anti tumor activity against human NCI-H1975 cells xenografted in nude C.B-17 SCID mouse model assessed as relative tumor volume at 5 mg/kg, ig for 18 days measured twice a week relative to control; format: functional
# Method in brief: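 C.B-17 SCID mice received s.c. inoculation of 5 × 10^6 H1975 cells. At 100-150 mm3 they were randomized (n = 9 per group) and dosed intragastrically once daily for 18 days, with PBS as the control. Tumors were measured by caliper twice weekly, with V = length × width²/2. RTV = V/V0, and T/C% = treated mean RTV / control mean RTV × 100.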
# [23] = biological target: Protein kinase C alpha type (Homo sapiens) (UniProt P17252); assay: Inhibition of PRKCA (unknown origin) at 1 uM relative to control
# [24] = biological target: Receptor tyrosine-protein kinase erbB-4 (Homo sapiens) (UniProt Q15303); assay: Inhibition of ERBB4 (HER4) (unknown origin) at 1 uM relative to control
# [25] = biological target: BDNF/NT-3 growth factors receptor (Homo sapiens) (UniProt Q16620); assay: Inhibition of NTRK2 (unknown origin) at 1 uM relative to control
# BDNF/NT-3 growth factors receptor (Homo sapiens), sequence (Q16620 32-822 limits assumed): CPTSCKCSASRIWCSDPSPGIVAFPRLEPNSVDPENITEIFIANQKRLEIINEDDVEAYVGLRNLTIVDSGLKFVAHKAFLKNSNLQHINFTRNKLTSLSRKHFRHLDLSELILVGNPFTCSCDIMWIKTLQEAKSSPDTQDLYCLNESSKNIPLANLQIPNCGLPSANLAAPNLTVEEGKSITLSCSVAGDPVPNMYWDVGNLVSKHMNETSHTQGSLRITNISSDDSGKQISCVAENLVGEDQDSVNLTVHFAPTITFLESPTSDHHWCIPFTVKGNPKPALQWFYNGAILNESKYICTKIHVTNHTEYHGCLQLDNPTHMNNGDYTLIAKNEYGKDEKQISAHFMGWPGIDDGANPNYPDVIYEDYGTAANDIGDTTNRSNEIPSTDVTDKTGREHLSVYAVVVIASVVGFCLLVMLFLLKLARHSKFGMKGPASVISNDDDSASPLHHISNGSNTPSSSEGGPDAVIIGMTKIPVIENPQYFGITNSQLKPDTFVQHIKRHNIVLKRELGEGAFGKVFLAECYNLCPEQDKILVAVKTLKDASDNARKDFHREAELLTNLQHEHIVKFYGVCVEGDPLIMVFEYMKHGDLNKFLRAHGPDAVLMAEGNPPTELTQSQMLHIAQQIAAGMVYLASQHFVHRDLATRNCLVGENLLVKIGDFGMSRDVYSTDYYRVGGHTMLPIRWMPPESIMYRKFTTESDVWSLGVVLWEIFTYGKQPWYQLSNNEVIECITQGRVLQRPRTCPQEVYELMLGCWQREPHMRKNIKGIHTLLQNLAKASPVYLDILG
# [26] = biological target: Proto-oncogene tyrosine-protein kinase Src (Homo sapiens) (UniProt P12931); assay: Inhibition of SRC (unknown origin) at 1 uM relative to control
# [27] = Intrinsic clearance in mouse liver microsomes; format: ADME, microsome; details: read-out: CLH
# [28] = test system: RAF proto-oncogene serine/threonine-protein kinase (Homo sapiens), P04049 [Y340D,Y341D]; assay: Inhibition of RAF1 Y340D/Y341D double mutant (unknown origin) at 1 uM relative to control
# Homo sapiens = species: Homo sapiens; assay: Inhibition of 746 to 750 truncated EGFR (unknown origin) at 1 uM relative to control
# [29] = MRT in Sprague-Dawley rat at 10 mg/kg, po administered via gavage by LC-MS/MS analysis; format: ADME, organism-based; details: in vivo; method in brief: as §2
# [30] = biological target: Receptor-type tyrosine-protein kinase FLT3 (Homo sapiens) (UniProt P36888); assay: Inhibition of FLT3 (unknown origin) at 1 uM relative to control
smiles,measurement,setting,value
C=CC(=O)Nc1cc(Nc2nccc(-c3cn4c5c(cccc35)CCC4)n2)c(OC)cc1N(C)CCN(C)C,inhibition,[1],7%
same,inhibition,[2],42%
same,inhibition,[3],83%
same,inhibition,[4],2%
same,Activity,Mus musculus [5],Non-Toxic
same,inhibition,[6],-2%
same,Tmax,[7],3.3 h
same,inhibition,[8],5%
same,inhibition,[9],48%
same,inhibition,[10],94%
same,CLint scaled,[11],63.4 mL/min/kg
same,inhibition,[12],73%
same,inhibition,[13],10%
same,IC50,[14],5.3 to 6 nM
same,inhibition,[15],2%
same,inhibition in vivo at 5 mg/kg,NCI-H1975 [16],46.8%
same,CLint scaled,[17],54 mL/min/kg
same,inhibition,[18],9%
same,inhibition,[19],6%
same,Activity,Mus musculus [20],Non-Toxic
same,inhibition,[21],10%
same,T/C,NCI-H1975 [22],56.4%
same,inhibition,[23],1%
same,inhibition,[24],78%
same,inhibition,[25],-1%
same,inhibition,[26],16%
same,CLint scaled,[27],457 mL/min/kg
same,inhibition,[28],8%
same,inhibition,Homo sapiens,110%
same,MRT,[29],5.7 h
same,inhibition,[30],56%
